Measured values reported in ChEMBL document CHEMBL4406804, “Discovery of a Potent Steroidal Glucocorticoid Receptor Antagonist with Enhanced Selectivity against the Progesterone and Androgen Receptors (OP-3633)” (J Med Chem, 2019).
Values after ≈ are worked out from the molar mass of the structure shown. Active and inactive are the calls of the source. No cut-off for these calls is given here.

Columns and labels:
Glucocorticoid receptor [1] = target: T1, Glucocorticoid receptor (Homo sapiens, UniProt P04150); assay: Antagonist activity at human glucocorticoid receptor expressed in CHO-K1 cells assessed as inhibition of glucocorticoid receptor-dexamethasone coactivator protein-protein interaction incubated for 24 hrs by bioluminescence assay; assay type: cell-based
T1 sequence (P04150 whole entry): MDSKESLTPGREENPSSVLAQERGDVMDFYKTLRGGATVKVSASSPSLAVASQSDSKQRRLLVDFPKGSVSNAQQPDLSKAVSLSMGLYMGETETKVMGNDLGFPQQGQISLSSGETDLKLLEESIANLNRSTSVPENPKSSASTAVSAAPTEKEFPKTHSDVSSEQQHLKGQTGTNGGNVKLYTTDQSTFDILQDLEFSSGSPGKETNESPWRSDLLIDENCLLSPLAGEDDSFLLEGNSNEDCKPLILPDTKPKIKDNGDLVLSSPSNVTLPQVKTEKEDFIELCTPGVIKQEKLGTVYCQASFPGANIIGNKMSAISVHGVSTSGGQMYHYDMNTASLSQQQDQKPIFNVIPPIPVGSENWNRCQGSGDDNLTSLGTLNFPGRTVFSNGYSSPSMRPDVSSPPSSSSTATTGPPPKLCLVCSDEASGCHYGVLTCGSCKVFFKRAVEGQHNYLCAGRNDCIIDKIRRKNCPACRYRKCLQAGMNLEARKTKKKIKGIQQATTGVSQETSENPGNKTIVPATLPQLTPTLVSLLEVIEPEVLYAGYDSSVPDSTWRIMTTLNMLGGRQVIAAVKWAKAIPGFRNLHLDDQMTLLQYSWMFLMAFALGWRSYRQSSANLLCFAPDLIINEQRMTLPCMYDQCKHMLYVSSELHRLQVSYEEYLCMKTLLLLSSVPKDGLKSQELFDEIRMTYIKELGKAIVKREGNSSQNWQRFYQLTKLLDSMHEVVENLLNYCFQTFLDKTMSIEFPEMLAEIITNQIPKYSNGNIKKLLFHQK

Glucocorticoid receptor [2] = target: T1, Glucocorticoid receptor; assay: Displacement of fluormone tracer from full length human recombinant glucocorticoid receptor expressed in baculovirus expression system incubated for 2 hrs by competitive fluorescence polarization binding assay
Androgen receptor [3] = target: T2, Androgen receptor (Homo sapiens, UniProt P10275); assay: Antagonist activity at human androgen receptor in human LNCAP cells harboring firefly luciferase gene after 20 hrs by One-Glo luciferase reporter gene assay; assay type: cell-based
T2 sequence (P10275 whole entry): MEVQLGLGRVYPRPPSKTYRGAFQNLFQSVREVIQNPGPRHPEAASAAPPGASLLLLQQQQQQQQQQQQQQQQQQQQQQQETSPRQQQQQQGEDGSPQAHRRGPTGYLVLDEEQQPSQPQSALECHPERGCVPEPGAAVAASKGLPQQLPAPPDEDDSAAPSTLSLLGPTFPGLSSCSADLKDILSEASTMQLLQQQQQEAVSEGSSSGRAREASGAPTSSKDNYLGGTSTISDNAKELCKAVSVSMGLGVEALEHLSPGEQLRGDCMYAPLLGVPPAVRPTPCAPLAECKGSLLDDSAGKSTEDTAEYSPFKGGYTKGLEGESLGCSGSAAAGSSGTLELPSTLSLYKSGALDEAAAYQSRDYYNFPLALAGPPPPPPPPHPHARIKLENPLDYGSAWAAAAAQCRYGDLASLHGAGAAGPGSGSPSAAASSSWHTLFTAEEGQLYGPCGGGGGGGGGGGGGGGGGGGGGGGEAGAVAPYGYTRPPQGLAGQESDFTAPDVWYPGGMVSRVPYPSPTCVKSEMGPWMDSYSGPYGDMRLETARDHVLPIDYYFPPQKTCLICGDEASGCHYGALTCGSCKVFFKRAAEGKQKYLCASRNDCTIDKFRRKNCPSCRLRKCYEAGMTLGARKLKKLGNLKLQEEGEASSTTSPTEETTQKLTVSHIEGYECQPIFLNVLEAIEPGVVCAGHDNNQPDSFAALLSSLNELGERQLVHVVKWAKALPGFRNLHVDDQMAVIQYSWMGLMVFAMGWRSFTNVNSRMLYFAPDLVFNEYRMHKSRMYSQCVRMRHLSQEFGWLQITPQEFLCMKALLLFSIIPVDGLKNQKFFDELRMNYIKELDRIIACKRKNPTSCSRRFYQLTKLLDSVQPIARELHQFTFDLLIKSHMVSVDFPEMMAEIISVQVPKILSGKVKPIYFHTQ
In short: (§1)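 Cell-based luciferase reporter assays for GR, AR and PR, run in agonist and antagonist modes. Potency and Emax are averages of at least two determinations, reported with SD.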

[4] = target: T3, Glucocorticoid receptor (Homo sapiens) (UniProt P04150); assay: Antagonist activity at human glucocorticoid receptor expressed in CHO-K1 cells harboring firefly luciferase gene assessed as inhibition of glucocorticoid receptor activity at 0.01 to 10000 nM after 20 hrs by One-Glo luciferase reporter gene assay relative to mifepristone; assay type: cell-based; design: scale not given: the % may be the effect or the level left; in short: as §1
T3 sequence (whole entry): T1 sequence (P04150 whole entry)

[5] = target: T4, Progesterone receptor (Homo sapiens) (UniProt P06401); assay: Agonist activity at human progesterone receptor expressed in CHO-K1 cells harboring firefly luciferase gene after 20 hrs by One-Glo luciferase reporter gene assay; assay type: cell-based; in short: as §1
T4 sequence (whole entry): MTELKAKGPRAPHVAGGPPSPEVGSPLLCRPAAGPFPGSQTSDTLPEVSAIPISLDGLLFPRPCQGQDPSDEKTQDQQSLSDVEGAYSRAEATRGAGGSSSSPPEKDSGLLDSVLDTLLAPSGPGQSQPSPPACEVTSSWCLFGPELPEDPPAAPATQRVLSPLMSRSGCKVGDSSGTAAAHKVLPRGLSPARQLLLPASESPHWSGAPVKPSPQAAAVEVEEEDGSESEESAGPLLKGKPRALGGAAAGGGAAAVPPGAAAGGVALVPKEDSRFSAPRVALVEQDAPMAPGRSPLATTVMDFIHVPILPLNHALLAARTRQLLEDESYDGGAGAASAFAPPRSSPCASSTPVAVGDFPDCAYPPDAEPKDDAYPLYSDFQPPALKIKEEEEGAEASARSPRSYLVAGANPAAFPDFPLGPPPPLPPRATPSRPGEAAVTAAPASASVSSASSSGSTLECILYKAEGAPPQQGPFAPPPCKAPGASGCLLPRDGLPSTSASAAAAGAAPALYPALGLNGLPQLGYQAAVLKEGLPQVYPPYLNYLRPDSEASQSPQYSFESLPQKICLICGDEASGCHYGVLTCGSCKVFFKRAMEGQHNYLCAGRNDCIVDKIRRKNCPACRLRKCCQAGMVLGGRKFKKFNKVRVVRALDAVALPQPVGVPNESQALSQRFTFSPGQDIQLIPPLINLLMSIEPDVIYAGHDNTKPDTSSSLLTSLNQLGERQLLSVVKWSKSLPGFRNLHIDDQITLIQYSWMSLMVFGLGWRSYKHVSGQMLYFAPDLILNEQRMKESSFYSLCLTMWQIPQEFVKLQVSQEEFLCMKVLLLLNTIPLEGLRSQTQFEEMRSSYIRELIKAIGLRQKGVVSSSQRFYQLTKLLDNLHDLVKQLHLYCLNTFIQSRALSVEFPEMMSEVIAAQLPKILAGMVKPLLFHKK

Progesterone receptor = target: T5, Progesterone receptor (Homo sapiens, UniProt P06401); assay: Antagonist activity at human progesterone receptor expressed in CHO-K1 cells harboring firefly luciferase gene after 20 hrs by One-Glo luciferase reporter gene assay; assay type: cell-based; in short: as §1
T5 sequence (P06401 whole entry): T4 sequence (whole entry)

Homo sapiens = organism: Homo sapiens; assay: Selectivity ratio, ratio of IC50 for human androgen receptor in human LNCAP cells to IC50 for human glucocorticoid receptor expressed in CHO-K1 cells harboring firefly luciferase gene; assay type: cell-based
CYP2C8 = target: T6, CYP2C8 (Homo sapiens, UniProt P10632); assay: Inhibition of CYP2C8 (unknown origin) at 10 uM using paclitaxel as substrate relative to control; assay type: ADME; details: probe paclitaxel
T6 sequence (P10632 whole entry): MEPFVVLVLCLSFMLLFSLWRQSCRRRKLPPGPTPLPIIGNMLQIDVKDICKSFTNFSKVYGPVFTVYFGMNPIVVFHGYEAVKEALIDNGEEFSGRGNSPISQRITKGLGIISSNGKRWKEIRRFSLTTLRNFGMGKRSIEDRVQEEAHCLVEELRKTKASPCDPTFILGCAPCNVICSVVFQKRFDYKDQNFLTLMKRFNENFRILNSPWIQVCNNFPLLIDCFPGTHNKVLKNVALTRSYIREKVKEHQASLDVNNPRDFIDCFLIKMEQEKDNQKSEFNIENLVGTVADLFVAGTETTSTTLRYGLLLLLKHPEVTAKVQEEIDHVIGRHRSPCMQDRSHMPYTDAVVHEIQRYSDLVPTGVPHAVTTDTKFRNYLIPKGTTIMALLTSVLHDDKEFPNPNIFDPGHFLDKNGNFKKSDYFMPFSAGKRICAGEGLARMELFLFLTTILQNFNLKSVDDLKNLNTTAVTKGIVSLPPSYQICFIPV

CYP3A4 = CYP3A4 (Homo sapiens, UniProt P08684); assay: Inhibition of CYP3A4 (unknown origin) at 10 uM using midazolam as substrate relative to control; assay type: ADME; details: probe midazolam
Androgen receptor [6] = target: T2, Androgen receptor; assay: Agonist activity at human androgen receptor in human LNCAP cells harboring firefly luciferase gene after 20 hrs by One-Glo luciferase reporter gene assay relative to mifepristone; assay type: cell-based; in short: as §1
Androgen receptor [7] = target: T2, Androgen receptor; assay: Agonist activity at human androgen receptor in human LNCAP cells harboring firefly luciferase gene after 20 hrs by One-Glo luciferase reporter gene assay; assay type: cell-based
Glucocorticoid receptor [8] = target: T1, Glucocorticoid receptor; assay: Antagonist activity at human glucocorticoid receptor expressed in CHO-K1 cells harboring firefly luciferase gene after 20 hrs by One-Glo luciferase reporter gene assay; assay type: cell-based
[9] = Solubility of compound in PBS at pH 7.4; assay type: physicochemical
[10] = Solubility of compound in fasted state simulated intestinal fluid at pH 6.5; assay type: physicochemical
[11] = Solubility of compound in fasted state simulated gastric fluid at pH 1.2; assay type: physicochemical

CYP3A4, sequence (P08684 whole entry): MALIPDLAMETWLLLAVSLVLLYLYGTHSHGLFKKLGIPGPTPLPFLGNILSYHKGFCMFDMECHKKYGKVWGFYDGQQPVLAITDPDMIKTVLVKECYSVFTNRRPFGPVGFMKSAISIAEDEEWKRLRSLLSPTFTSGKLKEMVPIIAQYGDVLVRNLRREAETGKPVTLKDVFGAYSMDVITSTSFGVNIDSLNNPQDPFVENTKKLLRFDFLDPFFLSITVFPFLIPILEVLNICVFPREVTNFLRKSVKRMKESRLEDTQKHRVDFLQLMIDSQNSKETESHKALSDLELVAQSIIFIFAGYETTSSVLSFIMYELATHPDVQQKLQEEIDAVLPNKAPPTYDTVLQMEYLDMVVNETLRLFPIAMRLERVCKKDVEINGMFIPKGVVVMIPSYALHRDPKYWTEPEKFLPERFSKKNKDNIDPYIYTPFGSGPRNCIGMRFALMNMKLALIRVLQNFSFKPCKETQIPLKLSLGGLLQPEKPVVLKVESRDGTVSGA

CN(C)c1ccc([C@H]2C[C@@]3(C)[C@@H](CC[C@@]3(O)C#CC(C)(C)C)[C@@H]3CCC4=CC(=O)CCC4=C32)cc1
IC50 (Glucocorticoid receptor [1]): 0.0075 µM
IC50 (Glucocorticoid receptor [2]): 0.008 µM
IC50 (Androgen receptor [3]): 0.129 µM
Activity [4]: 100%
agonist activity [5]: inactive
IC50 (Progesterone receptor): 0.0144 µM
Ratio (Homo sapiens): 10 to 30

CN(C)c1ccc([C@H]2C[C@@]3(C)[C@@H](CC[C@@]3(O)C#CC(C)(C)C)[C@@H]3CCC4=CC(=O)CC[C@]4(C)[C@H]32)cc1
IC50 (Androgen receptor [3]): > 5 µM
Activity [4]: 100%
inhibition at 10 µM (CYP2C8): 84%
agonist activity [5]: inactive
IC50 (Progesterone receptor): 2.49 µM
inhibition at 10 µM (CYP3A4): 71%
Emax at 20 h (Androgen receptor [6]): 7.4%
EC50 (Androgen receptor [7]): > 2.5 µM
IC50 (Glucocorticoid receptor [8]): 0.0336 µM
Ratio (Homo sapiens): 70

CN(C)c1ccc([C@H]2C[C@@]3(C)[C@@H](CC[C@@]3(O)C#CC(C)(C)C)[C@@H]3CCC4=CC(=O)CC[C@@H]4[C@H]32)cc1
IC50 (Androgen receptor [3]): 0.165 µM
Activity [4]: 100%
agonist activity [5]: inactive
IC50 (Progesterone receptor): 0.0034 µM
Ratio (Homo sapiens): 10 to 30

CN(C)c1ccc([C@H]2C[C@@]3(C)[C@@H](CC[C@@]3(O)C#CC3CC3)[C@@H]3CCC4=CC(=O)CC[C@]4(C)[C@H]32)cc1
IC50 (Androgen receptor [3]): 1.45 µM
Activity [4]: 100%
inhibition at 10 µM (CYP2C8): 70%
agonist activity [5]: inactive
IC50 (Progesterone receptor): 1.49 µM
inhibition at 10 µM (CYP3A4): 53%
Emax at 20 h (Androgen receptor [6]): 5.4%
EC50 (Androgen receptor [7]): > 2.5 µM
IC50 (Glucocorticoid receptor [8]): 0.0285 µM

CC(C)(C)C#C[C@]1(O)CC[C@H]2[C@@H]3CCC4=CC(=O)CC[C@@H]4[C@H]3[C@@H](c3ccc(N4CCOCC4)cc3)C[C@@]21C
IC50 (Androgen receptor [3]): 0.208 µM
Activity [4]: 100%
agonist activity [5]: inactive
IC50 (Progesterone receptor): 0.0048 µM
Emax at 20 h (Androgen receptor [6]): 5.1%
EC50 (Androgen receptor [7]): > 2.5 µM
IC50 (Glucocorticoid receptor [8]): 0.0103 µM
Ratio (Homo sapiens): 10 to 30

CC(C)(C)C#C[C@]1(O)CC[C@H]2[C@@H]3CCC4=CC(=O)CC[C@@H]4[C@H]3[C@@H](c3ccc(N4CCN(S(C)(=O)=O)CC4)cc3)C[C@@]21C
IC50 (Androgen receptor [3]): 0.359 µM
Activity [4]: 100%
agonist activity [5]: inactive
IC50 (Progesterone receptor): 0.0046 µM
Emax at 20 h (Androgen receptor [6]): 18.1%
EC50 (Androgen receptor [7]): > 2.5 µM
IC50 (Glucocorticoid receptor [8]): 0.0122 µM
Ratio (Homo sapiens): 10 to 30

CC#C[C@]1(O)CC[C@H]2[C@@H]3CCC4=CC(=O)CCC4=C3[C@@H](c3ccc(N(C)C)cc3)C[C@@]21C [MIFEPRISTONE]
solubility [9]: 3 µM (≈ 1.29 µg/mL)
solubility [10]: 5.4 µM (≈ 2.32 µg/mL)
solubility [11]: > 1160 µM
